Entries after “also recorded” stand apart in the source; their conditions may differ. Like-named read-outs stand apart in the source and are kept apart here.
Tests used:
[1] = tested on: GluN1/GluN3 receptors; conditions: ref Grand et al., 2018; cited from earlier work
[2] = target: human GluN1^FA,TL/GluN3A receptors (Homo sapiens, UniProt Q8TCU5); assay type: cell-based
[3] = target: human GluN1/GluN3A receptors (Homo sapiens, UniProt Q8TCU5); assay type: cell-based
Procedure, shortened: (§1)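 Xenopus oocyte two-electrode voltage clamp at −40 mV, 23°C. Human GluN1/GluN3A or rat GluN1–4a/GluN3B, with GluN1:GluN3 cRNA at 1:3. […] Concentration–response data normalized to responses without test compound, fitted by Hill equation for IC50, slope and residual minimum. Percent inhibition was 100×(1−Idrug/Icontrol) at fitted maximum. IC50 taken from mean log(IC50); 8–9 oocytes.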

[4] = target: rat GluN1/GluN3B receptors (rat GluN1–4a/GluN3B) (Rattus norvegicus, UniProt Q8VHN2); assay type: cell-based
rat GluN1/GluN3B receptors (rat GluN1–4a/GluN3B), sequence (Q8VHN2 25-1002, other chains not shown): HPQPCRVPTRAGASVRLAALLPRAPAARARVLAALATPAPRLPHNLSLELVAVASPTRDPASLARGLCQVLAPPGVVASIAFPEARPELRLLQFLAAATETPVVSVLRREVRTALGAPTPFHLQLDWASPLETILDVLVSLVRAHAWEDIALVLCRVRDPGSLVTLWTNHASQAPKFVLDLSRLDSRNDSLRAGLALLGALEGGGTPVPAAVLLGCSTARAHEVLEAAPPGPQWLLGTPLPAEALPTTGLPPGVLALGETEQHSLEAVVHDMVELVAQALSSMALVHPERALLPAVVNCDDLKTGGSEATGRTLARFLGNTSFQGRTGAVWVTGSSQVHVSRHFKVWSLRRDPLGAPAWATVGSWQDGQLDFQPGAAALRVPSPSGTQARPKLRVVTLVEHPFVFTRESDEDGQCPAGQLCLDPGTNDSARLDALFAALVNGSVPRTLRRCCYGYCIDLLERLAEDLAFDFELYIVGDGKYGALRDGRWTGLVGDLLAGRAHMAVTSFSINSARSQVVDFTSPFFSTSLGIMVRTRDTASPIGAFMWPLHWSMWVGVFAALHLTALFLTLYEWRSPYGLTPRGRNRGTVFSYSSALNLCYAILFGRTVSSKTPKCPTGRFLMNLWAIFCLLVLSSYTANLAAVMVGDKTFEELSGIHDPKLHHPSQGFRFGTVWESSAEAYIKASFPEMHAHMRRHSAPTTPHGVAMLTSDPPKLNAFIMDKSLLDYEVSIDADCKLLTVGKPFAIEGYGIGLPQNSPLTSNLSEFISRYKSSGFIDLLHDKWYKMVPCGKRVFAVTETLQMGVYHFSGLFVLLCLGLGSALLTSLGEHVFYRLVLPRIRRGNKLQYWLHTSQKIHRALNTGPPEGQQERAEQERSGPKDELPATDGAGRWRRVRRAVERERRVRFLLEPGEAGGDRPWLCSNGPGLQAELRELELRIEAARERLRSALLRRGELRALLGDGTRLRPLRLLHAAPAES
Procedure, shortened: as §1

[5] = target: rat GluN1–4a^FA,TL/GluN3B receptors (Rattus norvegicus, UniProt P35439+Q8VHN2, F484A/T518L); assay type: cell-based
rat GluN1–4a^FA,TL/GluN3B receptors, sequence (Q8VHN2 25-1002, other chains not shown): as above

[6] = tested on: GluN1/GluN2 NMDA receptors (GluN1 co-expressed with GluN2A-D); test: Selectivity test in Xenopus oocytes: GluN1/GluN2 NMDA receptors; assay type: cell-based
[7] = tested on: GluA1–4 AMPA receptors; test: Selectivity test in Xenopus oocytes: AMPA receptors; assay type: cell-based, rat, human; conditions: 20 μM; 100 μM glutamate
[8] = tested on: GluK1–2 and GluK2/GluK5 kainate receptors; test: Selectivity test in Xenopus oocytes: kainate receptors; assay type: cell-based, human; conditions: 20 μM; 100 μM glutamate (GluK2/K5: 100 μM AMPA)
[9] = tested on: GABA receptors (GABAA α1β2γ2S, GABAC ρ1); test: Selectivity test in Xenopus oocytes: GABA receptors; assay type: cell-based, rat; conditions: 20 μM; 100 μM GABA
[10] = target: T1, glycine receptors (α1) (Rattus norvegicus, UniProt P07727); test: Selectivity test in Xenopus oocytes: glycine receptors; assay type: cell-based; conditions: 20 μM; 100 μM glycine
T1 sequence (P07727 29-457): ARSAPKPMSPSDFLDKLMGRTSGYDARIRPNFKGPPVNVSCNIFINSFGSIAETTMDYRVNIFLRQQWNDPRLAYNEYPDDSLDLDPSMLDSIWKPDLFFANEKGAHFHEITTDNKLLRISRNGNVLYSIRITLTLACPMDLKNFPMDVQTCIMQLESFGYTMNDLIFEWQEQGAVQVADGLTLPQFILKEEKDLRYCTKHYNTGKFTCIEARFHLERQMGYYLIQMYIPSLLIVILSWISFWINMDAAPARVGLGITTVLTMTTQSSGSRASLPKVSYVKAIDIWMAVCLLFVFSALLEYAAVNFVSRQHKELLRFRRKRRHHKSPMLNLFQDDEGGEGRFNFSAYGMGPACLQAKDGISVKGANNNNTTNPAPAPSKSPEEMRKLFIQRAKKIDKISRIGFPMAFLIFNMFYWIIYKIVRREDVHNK

[11] = target: alpha7 nicotinic receptors (Rattus norvegicus, UniProt Q05941); test: Selectivity test in Xenopus oocytes: alpha7 nicotinic receptors; assay type: cell-based; conditions: 20 μM; 300 μM acetylcholine
alpha7 nicotinic receptors, sequence (Q05941 23-502): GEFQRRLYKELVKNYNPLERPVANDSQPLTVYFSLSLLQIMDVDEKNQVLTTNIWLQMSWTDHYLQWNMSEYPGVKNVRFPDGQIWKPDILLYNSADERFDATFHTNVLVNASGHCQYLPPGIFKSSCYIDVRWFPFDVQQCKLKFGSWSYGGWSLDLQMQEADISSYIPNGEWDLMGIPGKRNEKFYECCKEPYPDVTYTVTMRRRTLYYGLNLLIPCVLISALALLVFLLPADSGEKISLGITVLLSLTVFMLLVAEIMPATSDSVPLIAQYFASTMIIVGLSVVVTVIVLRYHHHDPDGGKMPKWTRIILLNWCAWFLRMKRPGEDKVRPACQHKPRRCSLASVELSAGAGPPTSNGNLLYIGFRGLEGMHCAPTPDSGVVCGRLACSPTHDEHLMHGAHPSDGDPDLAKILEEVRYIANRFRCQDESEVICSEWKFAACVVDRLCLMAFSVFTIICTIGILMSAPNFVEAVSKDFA

[12] = target: muscle nicotinic receptors (α1β1δγ) (Rattus norvegicus, UniProt P18916+P25108+P25109+P25110); test: Selectivity test in Xenopus oocytes: muscle nicotinic receptors; assay type: cell-based; conditions: 20 μM; 1 μM acetylcholine
Procedure, shortened: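 Two-electrode voltage clamp on Xenopus oocytes 2–5 days after cRNA injection; muscle nAChR subunits were injected 1:1:1:1. Recorded at 23°C and −40 mV in HEPES/BaCl2 saline, pH 7.4. Test compound at 20 μM was co-applied with agonist. Response was given as percent of control, taking control as the mean of responses before and after compound exposure.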

[13] = target: α2β4 nicotinic receptors (Rattus norvegicus, UniProt P09483+P12390); test: Selectivity test in Xenopus oocytes: α2β4 nicotinic receptors; assay type: cell-based; conditions: 20 μM; 10 μM acetylcholine
α2β4 nicotinic receptors, sequence (P09483 31-630): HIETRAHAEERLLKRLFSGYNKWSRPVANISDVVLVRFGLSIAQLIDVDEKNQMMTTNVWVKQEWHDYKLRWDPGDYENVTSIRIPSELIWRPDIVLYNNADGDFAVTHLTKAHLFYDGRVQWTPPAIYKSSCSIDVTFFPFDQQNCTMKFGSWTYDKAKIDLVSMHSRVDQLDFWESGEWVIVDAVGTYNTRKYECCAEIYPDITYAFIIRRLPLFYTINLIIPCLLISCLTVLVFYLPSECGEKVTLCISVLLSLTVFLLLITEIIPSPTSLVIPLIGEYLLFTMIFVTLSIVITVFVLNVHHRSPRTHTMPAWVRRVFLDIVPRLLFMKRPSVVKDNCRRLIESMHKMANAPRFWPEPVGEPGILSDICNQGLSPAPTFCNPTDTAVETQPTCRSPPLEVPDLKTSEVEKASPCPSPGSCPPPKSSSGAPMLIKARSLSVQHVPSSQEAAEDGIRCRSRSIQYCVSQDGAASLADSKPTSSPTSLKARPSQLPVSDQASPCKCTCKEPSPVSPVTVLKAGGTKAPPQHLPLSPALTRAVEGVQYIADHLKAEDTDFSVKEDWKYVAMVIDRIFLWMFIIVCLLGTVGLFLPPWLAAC
α2β4 nicotinic receptors, sequence (P12390 25-500): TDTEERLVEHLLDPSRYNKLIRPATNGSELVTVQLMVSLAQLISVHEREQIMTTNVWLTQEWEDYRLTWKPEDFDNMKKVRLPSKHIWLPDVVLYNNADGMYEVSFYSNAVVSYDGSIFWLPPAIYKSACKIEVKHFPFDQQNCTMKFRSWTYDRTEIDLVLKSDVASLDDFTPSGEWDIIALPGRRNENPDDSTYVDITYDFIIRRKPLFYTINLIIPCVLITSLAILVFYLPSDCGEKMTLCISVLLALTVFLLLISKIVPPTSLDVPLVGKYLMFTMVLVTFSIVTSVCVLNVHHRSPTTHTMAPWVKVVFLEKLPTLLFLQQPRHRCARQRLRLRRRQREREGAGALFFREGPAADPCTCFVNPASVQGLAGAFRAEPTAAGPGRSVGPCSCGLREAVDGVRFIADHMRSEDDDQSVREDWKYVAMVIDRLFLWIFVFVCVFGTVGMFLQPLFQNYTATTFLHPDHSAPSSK

[14] = target: T2, P2X receptors (human P2X2) (Homo sapiens, UniProt Q9UBL9); test: Selectivity test in Xenopus oocytes: purinergic receptors; assay type: cell-based; conditions: 20 μM; 9 μM ATP
T2 sequence (Q9UBL9 1-471): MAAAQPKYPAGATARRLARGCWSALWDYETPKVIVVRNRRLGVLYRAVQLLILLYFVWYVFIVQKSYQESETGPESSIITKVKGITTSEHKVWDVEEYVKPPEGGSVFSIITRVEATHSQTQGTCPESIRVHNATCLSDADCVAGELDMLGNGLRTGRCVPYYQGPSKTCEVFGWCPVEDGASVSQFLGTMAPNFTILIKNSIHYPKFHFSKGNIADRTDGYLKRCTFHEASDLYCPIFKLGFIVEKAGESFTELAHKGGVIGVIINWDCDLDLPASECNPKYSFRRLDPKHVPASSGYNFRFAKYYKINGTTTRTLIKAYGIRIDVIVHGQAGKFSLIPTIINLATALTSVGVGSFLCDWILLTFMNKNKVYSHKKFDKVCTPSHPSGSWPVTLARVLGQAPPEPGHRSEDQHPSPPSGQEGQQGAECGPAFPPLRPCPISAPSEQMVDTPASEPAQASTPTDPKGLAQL

[15] = target: native GluN1/GluN3A receptors (Mus musculus, UniProt A2AIR5); assay type: cell-based; conditions: 30 μM; 1 μM CGP-78608; 10 mM glycine puffs; mouse P8–15 slices
native GluN1/GluN3A receptors, sequence (A2AIR5 27-1135, other chains not shown): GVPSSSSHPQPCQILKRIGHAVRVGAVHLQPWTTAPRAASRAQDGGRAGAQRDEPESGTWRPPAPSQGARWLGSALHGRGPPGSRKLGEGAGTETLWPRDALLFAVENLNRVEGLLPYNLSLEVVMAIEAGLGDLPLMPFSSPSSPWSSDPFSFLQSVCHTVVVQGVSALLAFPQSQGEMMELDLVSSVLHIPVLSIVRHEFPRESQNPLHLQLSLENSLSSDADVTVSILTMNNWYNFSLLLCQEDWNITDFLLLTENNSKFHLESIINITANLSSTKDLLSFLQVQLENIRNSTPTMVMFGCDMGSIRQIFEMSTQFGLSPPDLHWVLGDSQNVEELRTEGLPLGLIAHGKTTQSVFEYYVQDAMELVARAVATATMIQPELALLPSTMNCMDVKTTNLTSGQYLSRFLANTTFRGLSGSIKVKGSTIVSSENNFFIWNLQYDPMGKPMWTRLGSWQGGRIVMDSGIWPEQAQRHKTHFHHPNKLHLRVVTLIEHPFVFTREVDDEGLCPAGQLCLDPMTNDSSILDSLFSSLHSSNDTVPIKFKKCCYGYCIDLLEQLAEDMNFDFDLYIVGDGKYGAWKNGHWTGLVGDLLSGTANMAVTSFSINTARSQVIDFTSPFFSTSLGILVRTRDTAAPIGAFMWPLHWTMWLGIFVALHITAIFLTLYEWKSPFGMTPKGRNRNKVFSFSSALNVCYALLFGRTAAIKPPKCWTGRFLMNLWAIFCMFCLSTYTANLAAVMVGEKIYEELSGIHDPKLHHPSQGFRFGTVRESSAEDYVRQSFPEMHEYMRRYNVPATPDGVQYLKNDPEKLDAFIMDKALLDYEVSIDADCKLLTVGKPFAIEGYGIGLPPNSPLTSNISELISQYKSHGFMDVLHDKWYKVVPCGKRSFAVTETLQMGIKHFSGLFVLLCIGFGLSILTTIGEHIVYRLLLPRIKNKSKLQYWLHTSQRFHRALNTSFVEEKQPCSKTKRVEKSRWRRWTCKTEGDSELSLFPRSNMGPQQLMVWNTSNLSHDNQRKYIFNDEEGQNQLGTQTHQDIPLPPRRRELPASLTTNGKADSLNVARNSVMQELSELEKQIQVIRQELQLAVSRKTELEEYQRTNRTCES

[16] = tested on: GluN1/GluN2 NMDA receptors; assay type: cell-based; conditions: 30 μM; 0.5 mM NMDA puffs; mouse P8–15 slices
[17] = target: GluN1/GluN3A channels (Mus musculus, UniProt A2AIR5); test: Nonstationary variance analysis of neuronal glycine-evoked current responses; assay type: cell-based; conditions: 30 μM; VHOLD −60 mV; n = 5
GluN1/GluN3A channels, sequence (A2AIR5 27-1135, other chains not shown): as above
Procedure, shortened: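 Acute mouse hippocampal slices (P8–15), CA1 pyramidal cells, whole-cell at −60 mV, 32°C ACSF with gabazine, NBQX, DL-APV, strychnine and 1 μM CGP-78608. […] Compound at 30 μM or 0.15% DMSO bath-applied. Ten deactivation phases per condition at steady state, split into 50 segments, high-passed at 1 Hz. Variance–current fit gave unitary current; chord conductance assumed 0 mV reversal.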

[18] = tested on: GluN1/GluN3 receptors; conditions: ref Kvist et al., 2013a; cited from earlier work
[19] = tested on: GluN1; conditions: read-out: EC50 of glycine at GluN1; ref Grand et al., 2018; Kvist et al., 2013a; cited from earlier work
[20] = tested on: GluN3A; conditions: read-out: EC50 of glycine at GluN3A; ref Grand et al., 2018; Kvist et al., 2013a; cited from earlier work
[21] = 500 nM CGP-78608 plus 100 μM glycine

human GluN1^FA,TL/GluN3A receptors, sequence (Q8TCU5 24-1115, other chains not shown): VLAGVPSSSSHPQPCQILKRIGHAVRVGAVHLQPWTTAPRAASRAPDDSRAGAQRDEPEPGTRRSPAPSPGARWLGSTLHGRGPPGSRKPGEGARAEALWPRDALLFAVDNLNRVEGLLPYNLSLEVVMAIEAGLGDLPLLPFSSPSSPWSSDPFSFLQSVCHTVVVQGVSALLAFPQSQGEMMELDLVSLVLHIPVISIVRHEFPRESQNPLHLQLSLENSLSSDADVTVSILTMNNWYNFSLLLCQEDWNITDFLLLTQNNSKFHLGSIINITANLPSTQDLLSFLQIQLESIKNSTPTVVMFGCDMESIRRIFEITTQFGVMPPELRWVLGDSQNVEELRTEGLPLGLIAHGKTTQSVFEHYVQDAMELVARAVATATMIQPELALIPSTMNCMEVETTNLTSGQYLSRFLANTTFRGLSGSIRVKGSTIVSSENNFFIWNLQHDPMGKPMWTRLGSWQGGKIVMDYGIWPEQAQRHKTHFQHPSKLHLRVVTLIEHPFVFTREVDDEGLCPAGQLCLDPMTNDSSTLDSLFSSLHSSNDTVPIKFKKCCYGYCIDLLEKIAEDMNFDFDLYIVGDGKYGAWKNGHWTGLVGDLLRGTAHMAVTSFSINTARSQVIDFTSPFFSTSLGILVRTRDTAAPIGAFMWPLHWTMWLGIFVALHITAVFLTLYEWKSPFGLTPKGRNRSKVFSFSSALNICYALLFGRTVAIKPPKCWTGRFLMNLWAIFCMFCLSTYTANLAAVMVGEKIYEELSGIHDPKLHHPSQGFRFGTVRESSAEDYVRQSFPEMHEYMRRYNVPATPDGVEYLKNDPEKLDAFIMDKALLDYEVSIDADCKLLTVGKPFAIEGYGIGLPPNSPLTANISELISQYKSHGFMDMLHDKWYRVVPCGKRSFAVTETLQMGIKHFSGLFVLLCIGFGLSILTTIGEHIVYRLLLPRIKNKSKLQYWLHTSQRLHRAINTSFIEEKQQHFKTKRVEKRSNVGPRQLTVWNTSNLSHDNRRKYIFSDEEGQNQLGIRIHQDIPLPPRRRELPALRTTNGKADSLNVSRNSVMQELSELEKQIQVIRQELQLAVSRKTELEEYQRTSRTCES
human GluN1/GluN3A receptors, sequence (Q8TCU5 24-1115, other chains not shown): as above

SMILES: C[C@@H](NCc1cc(Br)cc2[nH]c(=O)c(=O)[nH]c12)P(=O)(O)O.Cl [CGP-78608, [(1 S)-1-[[(7-bromo-1,2,3,4-tetrahydro-2,3-dioxo-5-quinoxalinyl)methyl]amino]ethyl]phosph onic acid hydrochloride]
- effect on activation of GluN1/GluN3 receptors [1]: can dramatically enhance activation of GluN1/GluN3 receptors

SMILES: COc1ccc(OCC(c2ccc(OC)cc2)N2Cc3ccccc3C2=O)cc1 (stereo not shown) [EU1180–438, 2-(2-(4-methoxyphenoxy)-1-(4-methoxyphenyl)ethyl)isoindolin-1-one]
- response in the presence of compound, % of control ([2]; 10 μM EU1180–438, 1 mM glycine): 29 ± 4.2 % of control
- dependence of inhibition on glycine concentration ([2]; 10 μM EU1180–438, 1 mM vs 3 mM glycine): not altered by increasing glycine concentration
- response in the presence of compound, % of control ([2]; 10 μM EU1180–438, 3 mM glycine): 29 ± 4.2 % of control
- IC50 ([2]; IC50, pH 6.8): 4.2 µM
- IC50 ([2]; IC50, pH 7.4, 1 mM glycine, holding potential −40 mV, mean of individual fits): 3.5 µM
- % Inhibition (fitted maximum at saturating test compound) ([2]; pH 6.8): 72%
- % Inhibition (fitted maximum at saturating test compound) ([2]; pH 7.4, 1 mM glycine, −40 mV): 82%
- Slope (Hill slope, Fig. 1C) ([2]; responses activated by 1000 μM glycine): 1.3
- Slope (Hill slope, Fig. 1D) [3, 21]: 1.5
- minimum (residual current at saturating concentration, Fig. 1D) [3, 21]: 15%
- % Inhibition (fitted maximum at saturating test compound) ([3]; pH 7.4, 0.5 μM CGP-78608): 85%
- Slope (Hill slope, Fig. 1D) [4, 21]: 1.5
- minimum (residual current at saturating concentration, Fig. 1D) [4, 21]: 7%
- % Inhibition (fitted maximum at saturating test compound) ([4]; pH 7.4, 0.5 μM CGP-78608): 93%
- IC50 [5]: 5.2 µM
- % inhibition at saturating concentrations determined from the fitted curve ([5]; data not shown): 82%
- activity at GluN1/GluN2 NMDA receptors ([6]; 20 μM, 100 μM glutamate/100 μM glycine): virtually no activity
- activity at recombinant GluN1/GluN2 NMDA receptors (library screen) ([6]; screen): no detectable activity
- activity at AMPA receptors [7]: virtually no activity
- activity at kainate receptors [8]: virtually no activity
- activity at GABA receptors [9]: virtually no activity
- activity at glycine receptors [10]: virtually no activity
- activity at alpha7 nicotinic receptors [11]: virtually no activity
- activity at muscle nicotinic receptors [12]: modestly inhibited
- activity at α2β4 nicotinic receptors [13]: modestly inhibited
- activity at P2X receptors [14]: inactive
- effect on glycine-activated responses of native GluN1/GluN3A receptors [15]: inhibited significantly; also recorded: strong inhibition
- effect on NMDA-activated responses mediated by GluN1/GluN2 NMDA receptors [16]: does not affect current responses; also recorded: not modulated
- average chord conductance of GluN1/GluN3A channels in the presence of compound [17]: 6.3 ± 0.90 pS

SMILES: O=C(O)c1cc(C(=O)c2ccc(Cl)cc2Cl)c[nH]1 [TK30]
- preference for GluN1/GluN3 over GluN1/GluN2 receptors [18]: 5- to 10 fold

SMILES: O=c1[nH]c2nonc2nc1O [TK80]
- preference for GluN1/GluN3 over GluN1/GluN2 receptors [18]: 5- to 10 fold

SMILES: NCC(=O)O [glycine]
- EC50 [20]: 10 to 60 µM

From publication PMC7530031 (Neuropharmacology, 2020)
